Screening results deposited in PubChem by several laboratories.
14-3-3 Bad PPI – inhibitors of 14-3-3 zeta/Bad binding, primary screen, biochemical, TR-FRET, bovine 14-3-3 zeta | 14-3-3 protein zeta/delta (Bos taurus), P63103 | AID 781, 2007 | TR-FRET 14-3-3zeta/Dy647-pBad peptide displacement, 1 h | 220,000 tested, 0.71% active | inhibition, % at 21.7 µM;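 active = inhibition above about 70%, limit read from the data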;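 also: 0% = full 14-3-3 plus peptide FRET controls and 100% = background without 14-3-3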
Runt-CBFb FRET – inhibitors of RUNX1 Runt–CBFb binding, primary screen, biochemical, FRET, Cerulean-Runt, Venus-CBFb, uHTS; Cerulean-Runt/Venus-CBFb FRET ratio 530/480, 1 h; inhibition, % at 20 µM; 220,000 tested, 0.46% active; AID 1496, 2009;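 active = inhibition over about 50% at 20 µM in the single-dose screen, limit read from the data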;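 also: 0% = DMSO wells and 100% = excess unlabeled CBFb competitor control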
Target sequence (Q01196 whole entry, looked up): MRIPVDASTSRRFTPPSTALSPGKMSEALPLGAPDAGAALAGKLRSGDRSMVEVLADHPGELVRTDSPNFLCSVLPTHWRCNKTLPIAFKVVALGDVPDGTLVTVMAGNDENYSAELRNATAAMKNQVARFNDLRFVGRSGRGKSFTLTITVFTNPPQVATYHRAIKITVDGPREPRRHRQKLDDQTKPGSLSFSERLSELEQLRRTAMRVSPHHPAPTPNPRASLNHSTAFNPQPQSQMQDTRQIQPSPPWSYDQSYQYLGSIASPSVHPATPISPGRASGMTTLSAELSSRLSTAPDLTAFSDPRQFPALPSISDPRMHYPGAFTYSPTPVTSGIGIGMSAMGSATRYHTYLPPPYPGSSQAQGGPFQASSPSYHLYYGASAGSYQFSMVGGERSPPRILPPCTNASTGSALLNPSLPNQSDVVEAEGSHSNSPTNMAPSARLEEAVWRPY
Target sequence (Q13951 whole entry, looked up): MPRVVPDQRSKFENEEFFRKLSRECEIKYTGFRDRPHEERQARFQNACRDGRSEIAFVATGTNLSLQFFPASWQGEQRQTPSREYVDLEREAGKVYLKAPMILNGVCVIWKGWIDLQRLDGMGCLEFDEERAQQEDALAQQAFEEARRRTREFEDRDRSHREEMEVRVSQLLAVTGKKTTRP
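Reagent – Venus-CBFb binding partner, 100 nM · Assay system – Cerulean-tagged RUNX1 Runt domain (FRET donor) fusion protein · Input – 100 nM per protein · Incubation – two 1 h room-temperature incubations shielded from light · Measured by – FRET fluorescence · Medium – Tris buffer pH 7.5 with salts and BSA · Benchmarks – unlabeled CBFb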
Hck-Nef inh – inhibitors of Nef-activated human Hck kinase, primary screen, biochemical, Z-Lyte FRET, 384-well, Hck-YEEI; Tyrosine-protein kinase HCK (Homo sapiens), P08631; Recombinant Hck-YEEI plus Nef, Z-Lyte FRET kinase assay; inhibition, % at 20 µM; 220,000 tested, 0.68% active; AID 463187, 2010;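 active = Hck-Nef kinase inhibition above about 50%, limit read from the data; inactive = inhibition below that limit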;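 also: 0% = DMSO with Hck plus Nef and 100% = Hck alone without Nef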
Runt-SMMHC FRET – inhibitors of RUNX1 Runt–CBFb-SMMHC binding, primary screen, biochemical, FRET, Cerulean-Runt, Venus-CBFb-SMMHC, uHTS | Runt-related transcription factor 1 (Homo sapiens) + Core-binding factor subunit beta … | Cerulean-Runt/Venus-CBFb-SMMHC FRET ratio 530/480, 1 h | inhibition, % at 20 µM | 220,000 tested, 0.74% active | AID 1434, 2008;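 active = mean inhibition across duplicate retests at 20 µM reaching about 50%, limit read from the data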;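 also: 0% = DMSO wells and 100% = wells with excess untagged CBFb-SMMHC; inhibitors lower the FRET ratio by blocking Runt binding to CBFb-SMMHC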
TbHK1 inh – Trypanosoma brucei hexokinase 1 inhibitors, primary screen, biochemical, G6PDH-coupled NADH absorbance, MLSCN library; inhibition, % at 10 µM; hexokinase 1 [Trypanosoma brucei]; recombinant TbHK1, G6PDH-coupled NADH A340; 220,000 tested, 0.11% active;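 active = inhibition of 50% or more in the single-dose primary screen; inactive = inhibition below 50%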
RanGTP-Impb inh – inhibitors of RanGTP-importin-beta interaction, primary screen, biochemical, FRET, CFP-Ran, YFP-importin-beta, homogeneous. inhibition, % (no concentration beside the values). Ran GTPase (GTP-bound) - importin-beta complex. cell-free CFP-Ran/YFP-importin-beta FRET ratio. 300,000 tested, 1.1% active;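 active = more than half of the replicate wells show a fall in the fluorescence ratio signal beyond about 16%, limit read from the data, passing the limit was not always enough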;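 also: 0% = DMSO wells and 100% = Ran loaded with GDP instead of GTP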
Active calls of the source: *; [ ] = dose if it differs, or a comment. Hits are enriched below; roughly 2.2% of the tested compounds scored in any of these assays.

How did O=C(O)CN1C(=O)C2C3CC(C2C1=O)C1C(c2ccc(F)cc2)c2sc(=O)[nH]c2SC31 (stereo not given) do in these assays?
14-3-3 Bad PPI: -4; Runt-CBFb FRET: 33; Hck-Nef inh: 24; Runt-SMMHC FRET: 26; TbHK1 inh: 1; RanGTP-Impb inh: 79*

Results for CCN(CC)c1ccc(/C=N/NC(=O)c2cccc(S(=O)(=O)Nc3ccccc3OC)c2)c(O)c1 ?
14-3-3 Bad PPI: 16; Runt-CBFb FRET: -32; Hck-Nef inh: -10; Runt-SMMHC FRET: 81*; TbHK1 inh: 8; RanGTP-Impb inh: 8

How did O=C(NC(=S)Nc1cnc2ccccc2c1)c1ccccc1 do in these assays?
14-3-3 Bad PPI: 0; Runt-CBFb FRET: 2; Hck-Nef inh: 139*; Runt-SMMHC FRET: -3; TbHK1 inh: -6; RanGTP-Impb inh: 8

How did CCOc1ccc(-c2ccc(/C=C3/C(=N)N4C=CSC4=NC3=O)o2)c([N+](=O)[O-])c1 do in these assays?
14-3-3 Bad PPI: 84*[fluorescence artefact?]; Runt-CBFb FRET: 8; Hck-Nef inh: 35; Runt-SMMHC FRET: -13; TbHK1 inh: -7; RanGTP-Impb inh: -5

How did C=CCc1c(O)c(CC)cc2c(C)cc(=O)oc12 do in these assays?
14-3-3 Bad PPI: 8; Runt-CBFb FRET: 47; Hck-Nef inh: 106*; Runt-SMMHC FRET: 80*; TbHK1 inh: -21; RanGTP-Impb inh: 62*

How did Cc1cc(C(=O)Nc2ncn[nH]2)ccc1[N+](=O)[O-] do in these assays?
14-3-3 Bad PPI: -10; Runt-CBFb FRET: 2; Hck-Nef inh: 3; Runt-SMMHC FRET: 3; TbHK1 inh: -8; RanGTP-Impb inh: 5

What do the screens show for `NC(=S)N=Nc1c(O)n(CC(=O)Nc2ccccc2)c2ccccc12`?
RanGTP-Impb inh: -3

What do the screens show for `C/C(N)=C(/C#N)C(=O)CSc1cc(C)c2ccccc2n1`?
14-3-3 Bad PPI: 6; Runt-CBFb FRET: -3; Hck-Nef inh: 2; Runt-SMMHC FRET: -1; TbHK1 inh: -6; RanGTP-Impb inh: -12

What do the screens show for `CCCCC1OC23CCCCC2C(C#N)(C#N)C1(C#N)C(=N)O3` (stereo not given)?
14-3-3 Bad PPI: -13; Runt-CBFb FRET: 24; Hck-Nef inh: 3; Runt-SMMHC FRET: 81; TbHK1 inh: 25; RanGTP-Impb inh: 53*

How did O=C(CC(c1ccccc1)c1cc(Cl)ccc1O)NCCCN1CCOCC1 (stereo not given) do in these assays?
RanGTP-Impb inh: 1

What do the screens show for `CN1CC2(Cc3c1ccc1ccccc31)C(=O)OC(C)(C)OC2=O`?
14-3-3 Bad PPI: -10; Runt-CBFb FRET: 29; Hck-Nef inh: 19; Runt-SMMHC FRET: 113*; TbHK1 inh: 6; RanGTP-Impb inh: -1

What do the screens show for `Cc1ccc2nc(Cl)c(/C=N/NC(=O)[C@H]3C[C@@H]3c3ccccc3)cc2c1`?
14-3-3 Bad PPI: -2; Runt-CBFb FRET: -5; Hck-Nef inh: 4; Runt-SMMHC FRET: 4; TbHK1 inh: -6; RanGTP-Impb inh: 4

Results for COc1ccc(C2CC(=O)c3cnc(Nc4cc(C)cc(C)c4)nc3C2)cc1 (stereo not given) ?
14-3-3 Bad PPI: 76*; Hck-Nef inh: 2; Runt-SMMHC FRET: -6; TbHK1 inh: -10; RanGTP-Impb inh: -2

Results for COc1ccc(CCNC(=S)Nc2cccc(C)c2C)cc1 ?
14-3-3 Bad PPI: 6; Runt-CBFb FRET: 0; Hck-Nef inh: 5; Runt-SMMHC FRET: 5; TbHK1 inh: 6; RanGTP-Impb inh: 27*

Results for CCc1ccc(S(=O)(=O)Nc2cc(SCC(=O)O)c(O)c3ccccc23)cc1 ?
14-3-3 Bad PPI: 41; Runt-CBFb FRET: 26; Hck-Nef inh: 18; Runt-SMMHC FRET: 6; TbHK1 inh: 4; RanGTP-Impb inh: 0

How did CCc1ccc(-n2c(SCC(=O)c3ccc4c(c3)NC(=O)CO4)nc3ccccc3c2=O)cc1 do in these assays?
14-3-3 Bad PPI: 10; Runt-CBFb FRET: -2; Hck-Nef inh: 27; Runt-SMMHC FRET: -7; TbHK1 inh: -10; RanGTP-Impb inh: 5

How did COc1ccc(C2=CC(c3ccco3)n3ncnc3N2)cc1 (stereo not given) do in these assays?
14-3-3 Bad PPI: -6; Runt-CBFb FRET: -64; Hck-Nef inh: -48; Runt-SMMHC FRET: 87*; TbHK1 inh: -12

What do the screens show for `CCOc1ccc2nc(NCCNC(=O)Nc3cccc(C)c3)c(C#N)cc2c1`?
14-3-3 Bad PPI: 6; Runt-CBFb FRET: 88*; Hck-Nef inh: 4; Runt-SMMHC FRET: 38; TbHK1 inh: 8; RanGTP-Impb inh: -2

Results for O=C(NCCc1ccccn1)c1cc(-c2ccc(Cl)c(Cl)c2Cl)nc2ccccc12 ?
14-3-3 Bad PPI: 5; Runt-CBFb FRET: -4; Hck-Nef inh: 4; Runt-SMMHC FRET: -6; TbHK1 inh: -11; RanGTP-Impb inh: 1

Results for Cc1ccccc1N/C(SCc1cccc(Br)c1)=C(/C#N)C(N)=O ?
14-3-3 Bad PPI: 71*[fluorescence artefact?]; Runt-CBFb FRET: 1; Hck-Nef inh: 4; Runt-SMMHC FRET: -3; TbHK1 inh: -3; RanGTP-Impb inh: -1

How did CCOC(=O)N1CCC(NC(=O)c2ccc3c(c2)sc2nc(-c4ccccc4)cn23)CC1 do in these assays?
Runt-CBFb FRET: 19; Hck-Nef inh: 20; Runt-SMMHC FRET: 20; TbHK1 inh: -10

What do the screens show for `COc1cc(NC(=O)c2ccc(N3CC4CC(C3)c3cccc(=O)n3C4)c(NC(=O)c3ccncc3)c2)cc(OC)c1OC` (stereo not given)?
RanGTP-Impb inh: -2

How did Cc1ccc(NC(=O)CN2CCN(Cc3ccccc3)CC2)cc1 do in these assays?
RanGTP-Impb inh: -4

Results for Cc1ccc(C)c(N2CCN(C(=O)c3ccc4nc(N5CCOCC5)sc4c3)CC2)c1 ?
RanGTP-Impb inh: 2

Results for COc1ccc2c(c1OC)C(=O)N(c1ccc(C)c(C)c1)C2=O ?
14-3-3 Bad PPI: -10; Runt-CBFb FRET: -1; Hck-Nef inh: -11; Runt-SMMHC FRET: -10; TbHK1 inh: -1; RanGTP-Impb inh: 75*

What do the screens show for `CCOC(=O)c1cccnc1NC(=O)c1ccccc1`?
14-3-3 Bad PPI: 5; Runt-CBFb FRET: -2; Hck-Nef inh: 9; Runt-SMMHC FRET: -3; TbHK1 inh: -6; RanGTP-Impb inh: 0
